This is a sample that favours compounds with a hit; in the whole collection about 2.6% have one here.
SIRT5 block = SIRT5 desuccinylase inhibitors, primary screen, biochemical, fluorescence imaging, single point, set 5. NAD-dependent protein deacylase sirtuin-5, mitochondrial (Homo sapiens), Q9NXA8. Purified SirT5, succinyl-peptide AMC, trypsin-coupled fluorescence. inhibition, % at 15 µM. hit rate 1.1% among 330,000; in the data active = inhibition above about 15%
Target sequence (Q9NXA8 whole entry, looked up): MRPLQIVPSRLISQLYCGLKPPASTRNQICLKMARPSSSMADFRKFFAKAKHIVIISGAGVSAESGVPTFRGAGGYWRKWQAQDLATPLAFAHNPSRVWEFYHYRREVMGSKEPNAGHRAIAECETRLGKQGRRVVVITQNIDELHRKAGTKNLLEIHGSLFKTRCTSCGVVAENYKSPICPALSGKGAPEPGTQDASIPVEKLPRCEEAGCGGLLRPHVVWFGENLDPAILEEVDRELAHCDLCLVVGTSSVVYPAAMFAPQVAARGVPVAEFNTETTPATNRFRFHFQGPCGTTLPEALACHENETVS
FGF22 binding = binders of human FGF22 protein, primary screen, FGF22 synaptogenesis inhibitor project, biophysical, thermal shift, single point; hit rate 1.5% among 340,000; Fibroblast growth factor 22 (Homo sapiens), Q9HCT0; activity (Tm shift, normalised), % at 9.99 µM; recombinant FGF22 thermal shift, SYPRO orange fluorescence; percent of sucrose octasulfate shift, DMSO zero;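 active = mean Tm shift, scaled 0 neutral to 100 positive control, at about 1.3% or above, every replicate too, limit read from the data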
Target sequence (Q9HCT0 whole entry, looked up): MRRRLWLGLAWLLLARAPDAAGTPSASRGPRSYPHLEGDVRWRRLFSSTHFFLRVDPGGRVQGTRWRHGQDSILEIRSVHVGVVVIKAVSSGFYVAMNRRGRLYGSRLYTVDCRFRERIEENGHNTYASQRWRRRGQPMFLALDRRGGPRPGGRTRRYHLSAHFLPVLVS
UCH37 inh = inhibitors of human UCH37 deubiquitinase, primary screen, biochemical, Ub-AMC cleavage, fluorescence; Ubiquitin carboxyl-terminal hydrolase isozyme L5 (Homo sapiens), Q9Y5K5; purified proteasome/UCH37; inhibition, % (test concentration not listed); hit rate 0.33% among 330,000;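 active = mean inhibition over replicate wells above about 20%, limit read from the data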;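 note: 0% = compound-free wells with enzyme and 100% = wells lacking proteasome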
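Signal – fluorescence, ex 355 nm, em 460 nm · System – Proteasome-bound UCH37 · Input – 0.15 nM proteasome as dispensed · Timing – 30 min preincubation with enzyme, 25 min cleavage at room temperature · Read-out basis – percent inhibition of cleavage signal versus uninhibited and no-proteasome wells · Medium – Tris-HCl pH 7.4 with ATP-MgCl2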
NSD2 HMT inh = NSD2 histone methyltransferase inhibitors, primary screen, biochemical, AlphaScreen, single concentration, set 2; Histone-lysine N-methyltransferase NSD2 (Homo sapiens), O96028; NSD2 peptide methylation, 120 min; inhibition, % at 12.5 µM; hit rate 0.54% among 310,000; in the data active = inhibition above about 50%
CASP6 VEID inh = human caspase-6 inhibitors, primary screen, biochemical, VEID-R110 fluorescence, single point, set 2; purified caspase-6, Z-VEID-R110 cleavage fluorescence; inhibition, % at 12.5 µM; hit rate 0.53% among 350,000;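 active = mean inhibition across replicates at least about 35%, with every replicate also reaching that limit, limit read from the data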;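 note: 0% = median of neutral control wells and 100% = no fluorescence left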
AlphaScreen art = AlphaScreen signal interference with preloaded methylated product, dose response, artefact control for NSD2 inhibitor project, biochemical, cherry-picked samples. hit rate 9.4% among 1,500. shares compounds with NSD2 HMT inh. AC35, µM (top dose mostly 10 µM), for the others: at the top dose activity change, negative = signal loss. AlphaScreen artifact counterscreen, preloaded methylated H4 peptide; call rule not given here
Active calls of the source: *; / = no result shown.

SMILES | SIRT5 block | FGF22 binding | UCH37 inh | NSD2 HMT inh | CASP6 VEID inh | AlphaScreen art
CC(C)C1Nc2ccc(C(=O)O)cc2C2C=CCC21 (stereo not given) | 23.1* | / | 3.6 | 58.2* | 10.2 | -5.0%
NC(=O)NN=C/C=C/c1ccc(F)cc1 | / | / | 2.5 | / | / | /
Cc1[nH][nH]c(=O)c1C(c1ccc(-c2ccc(C(=O)O)cc2)o1)c1c(C)[nH][nH]c1=O | 6.8 | -0.2 | 23.0* | 89.4* | 8.9 | 1.0%
O=C(CCc1nnc(-c2ccccc2)o1)NCc1cc(F)ccc1F | -2.7 | 0.5 | -0.3 | 50.5* | -2.0 | 5.8%
CC(C)(C)C(=O)NC1CC2CCCC(C1)N2C(=O)Nc1ccc(Cl)cc1 (stereo not given) | 4.0 | -0.2 | 4.7 | 56.0* | -4.8 | 4.9%
CCC1CCCCN1C(=O)CSc1nc(N)cc(=O)[nH]1 (stereo not given) | -2.1 | 0.5 | -0.4 | -0.7 | -2.2 | /
O=C(CCc1nnc(CCCCc2ccccc2)o1)NC1CCCC1 | -1.5 | 0.1 | -1.7 | 82.9* | -4.8 | -4.6%
C=CCN1CCN(C(c2cccc(OC)c2OC)c2nnnn2CCC(C)C)CC1 (stereo not given) | 1.0 | 0.0 | 1.9 | 97.9* | -3.1 | -3.8%
CC(NC1=CC(=O)c2cccnc2C1=O)C(O)c1ccccc1 (stereo not given) | -0.7 | -1.2 | / | 113.6* | 99.7* | 0.7%
C=CCc1cc(/C=C/c2nc(O)c([N+](=O)[O-])c(=O)[nH]2)cc(OC)c1O | 8.6 | 43.2* | / | 78.0* | 39.0* | -8.7%
COc1ccc(S(=O)(=O)Nc2ccc3c(c2)C(=O)N([C@H](C)CO)C[C@@H](C)[C@@H](CN(C)S(=O)(=O)c2ccc(Cl)cc2)OCCCC[C@H](C)O3)cc1 | 0.5 | 0.0 | / | / | 0.5 | /
C[C@H]1CCCCO[C@H](CN(C)CC2CCCCC2)[C@@H](C)CN([C@@H](C)CO)C(=O)c2cc(NC(=O)C3CCCCC3)ccc2O1 | -2.3 | -0.4 | / | / | -0.6 | /
COc1ccc(S(=O)(=O)Nc2ccc3c(c2)C(=O)N([C@H](C)CO)C[C@@H](C)[C@@H](CN(C)S(=O)(=O)c2ccc(Cl)cc2)OCCCC[C@@H](C)O3)cc1 | 11.0 | -0.1 | / | / | 2.0 | /
S=C1NC2(CCCCC2)Cc2ccccc21 | / | / | 0.4 | 3.9 | / | /
Cc1[nH][nH]c(=O)c1C(c1ccc(-c2ccc(F)cc2)o1)c1c(C)[nH][nH]c1=O | 1.6 | 43.0* | 21.7* | 156.4* | / | 0.2%
COc1cccc(C(=O)Nc2cc(NC(=O)c3cccs3)ccc2C)c1 | -3.1 | 0.3 | 6.0 | -4.5 | 3.6 | /
Cn1c(=O)[nH]c(=O)c2c1nc(NCCCO)n2CCCc1ccccc1 | -2.8 | 0.2 | -1.4 | -3.2 | 8.2 | /
COc1cccc(C#Cc2cnc3c(c2)C(=O)N([C@H](C)CO)C[C@H](C)[C@@H](CN(C)C(=O)C2CC2)O3)c1 | / | -0.3 | / | / | 1.0 | /
O=C(COC(=O)c1cccs1)NCc1ccccc1 | -2.1 | / | -0.8 | -0.3 | -1.5 | /
CCN1/C(=C/c2ccc3cc(C)cc(C)c3[n+]2CC)Sc2cc(C)ccc21 | 2.5 | 0.1 | 9.3 | 113.2* | -37.2 | 9.69µM*
S=C(NCC(c1cccnc1)N1CCOCC1)NC1CCCCC1 (stereo not given) | 1.6 | 0.1 | 6.6 | -1.7 | -1.1 | /
COc1cccc(NC(=O)c2cc([N+](=O)[O-])ccc2NCc2cccnc2)c1 | / | / | 3.9 | 3.5 | / | /
CC(=O)c1c(C)nc(-c2ccc(Cl)cc2)nc1N=CN(C)C | / | / | 17.0 | 65.8* | / | -1.3%
CCOc1ccc(C=NN2C(C)CCCC2C)cc1 (stereo not given) | / | / | 1.6 | / | / | /
CCN(CC)c1ccc(/C=C2/C(=O)ON=C2C)cc1 | 5.7 | 0.2 | 5.2 | 6.9 | 0.5 | /
SMILES | SIRT5 block | FGF22 binding | UCH37 inh | NSD2 HMT inh | CASP6 VEID inh | AlphaScreen art
CNC(=O)COC(=O)/C=C/c1cccs1 | 1.7 | 0.0 | 4.4 | 78.7* | -0.8 | -4.8%
CCC(=O)N1[C@@H](CO)[C@@H]2c3ccccc3N(C(=O)NC(C)C)C[C@@H]21 | 5.4 | 0.1 | / | / | -2.3 | /
CSc1nc(N)nc(N(C)C)n1 | -4.5 | -0.1 | 1.4 | 60.7* | -0.9 | 0.9%
Cc1cc(C(=O)COC(=O)c2n[nH]c3ccccc23)c(C)n1C | / | / | 3.1 | 71.0* | / | -2.2%
C/C=C/c1ccc2c(c1)O[C@H](CN(C)C(=O)Nc1ccc(C(F)(F)F)cc1)[C@@H](C)CN([C@@H](C)CO)S2(=O)=O | 7.7 | -0.6 | / | / | 0.2 | /
C=CCn1c(SCC(=O)N(C)C2CCCCC2)nnc1C1CC1 | 3.2 | -0.2 | 3.0 | -0.9 | -2.0 | /
CN1c2cccc3cccc(c23)N(C)C1(C)C | / | / | -319.9 | 94.5* | / | -5.4%
O=C(OCC(=O)N1CCOCC1)c1ccc(Br)cc1 | 8.0 | 0.1 | 1.0 | 63.9* | -0.1 | -1.4%
Cc1cc(C(=O)CN2CCCC2)c(C)n1-c1ccc(Cl)cc1 | 4.0 | 0.7 | 0.9 | 3.7 | -4.5 | /
O=[N+]([O-])c1ccccc1NC(=S)N/N=C/c1ccc(O)c(O)c1 | 3.9 | -0.7 | / | 116.9* | 52.8* | 1.79µM*
CCCCN(CC)CCNC(=O)c1ccc2c(Cl)c3c(nc2c1)CCC3 | -1.6 | -0.1 | 3.0 | 74.6* | -10.3 | -4.2%
CCOC(=O)c1csc(NC(=O)c2cc(=O)c3ccccc3o2)n1 | 0.2 | 0.5 | 11.2 | -2.6 | -2.8 | /
O=C(Nc1cc(Cl)ccc1-n1cncn1)c1cccs1 | -2.2 | -0.1 | 0.7 | 67.6* | -3.5 | -1.4%
Nc1ccc(N(CCO)CCO)cc1 | -1.1 | -0.2 | 5.4 | 117.1* | 27.6 | -3.6%
Cc1ccccc1N(C(=O)c1snc(C(N)=O)c1N)C(C)C(=O)NC1CCCCC1 (stereo not given) | -4.1 | -0.1 | / | 78.2* | 1.3 | 1.6%
C[C@@H]1CN([C@@H](C)CO)C(=O)c2cc(-c3ccncc3)cnc2O[C@@H]1CN(C)C(=O)c1ccccc1F | 4.4 | -0.1 | / | / | 0.1 | /
COc1ccc(-c2ccc(C(c3c(C)[nH][nH]c3=O)c3c(C)[nH][nH]c3=O)o2)c([N+](=O)[O-])c1 | -1.1 | 0.2 | 8.0 | 123.8* | 15.7 | -2.6%
O=C(Cc1cccc(NC(=O)C2CCCN(C(=O)C3CCCCC3)C2)c1)Nc1cccc(C(=O)N2CCOCC2)c1 (stereo not given) | -0.5 | 40.5 | -0.7 | / | -1.3 | /
O=C(C[C@H]1CC[C@H]2[C@@H](COC[C@@H](O)CN2CC2CCCC2)O1)NCc1ccc(Cl)cc1 | 2.2 | / | / | / | 0.3 | /
CN1CCN(Cc2c(C#N)c3ccccc3n2C)CC1 | / | / | 4.4 | 16.0 | / | /

Screening data: PubChem BioAssay, several laboratories
